Assay [1] deals with Mitogen-activated protein kinase kinase kinase 14 (Homo sapiens, UniProt Q99558). Description: Inhibition of recombinant human full-length N-terminal GST-fused/His6-tagged NIK (M1 to P947 residues) expressed in Sf9 insect cells using AKDVDQGSLCTSFVGTLQY peptide as substrate measured after 60 mins by ADP-Glo kinase assay. A general note: ADP-Glo first removes unused ATP, then detects ADP through luciferase.

Assay [2] has as its target T1, Inhibitor of nuclear factor kappa-B kinase subunit epsilon (Homo sapiens, UniProt Q14164).
T1 sequence (Q14164 whole entry): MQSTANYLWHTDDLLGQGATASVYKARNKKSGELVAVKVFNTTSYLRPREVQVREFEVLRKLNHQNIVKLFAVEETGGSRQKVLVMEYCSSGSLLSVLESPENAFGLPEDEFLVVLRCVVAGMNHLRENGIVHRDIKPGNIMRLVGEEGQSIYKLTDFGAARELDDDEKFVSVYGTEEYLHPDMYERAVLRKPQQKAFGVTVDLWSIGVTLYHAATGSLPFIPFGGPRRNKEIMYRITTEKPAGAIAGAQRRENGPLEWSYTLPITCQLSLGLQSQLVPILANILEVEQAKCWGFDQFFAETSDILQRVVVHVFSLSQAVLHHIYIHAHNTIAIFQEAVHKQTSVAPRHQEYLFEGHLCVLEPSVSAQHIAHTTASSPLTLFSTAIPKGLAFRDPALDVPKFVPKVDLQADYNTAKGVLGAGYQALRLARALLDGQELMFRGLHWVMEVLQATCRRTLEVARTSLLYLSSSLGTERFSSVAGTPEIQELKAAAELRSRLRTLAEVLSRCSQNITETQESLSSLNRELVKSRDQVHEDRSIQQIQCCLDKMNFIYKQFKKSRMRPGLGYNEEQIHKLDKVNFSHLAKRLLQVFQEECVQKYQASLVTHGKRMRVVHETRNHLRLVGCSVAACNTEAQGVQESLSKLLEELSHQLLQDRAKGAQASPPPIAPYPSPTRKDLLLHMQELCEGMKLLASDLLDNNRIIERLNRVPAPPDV
Put plainly: Inhibition of recombinant human full-length N-terminal GST-fused/His6-tagged IKKepsilon (M1 to V716 residues) expressed in Sf9 insect cells using ERLLDDRHDSGLDSMKDEE peptide as substrate measured after 60 mins by ADP-Glo kinase assay.

Assay [3] deals with T2, Inhibitor of nuclear factor kappa-B kinase subunit alpha (Homo sapiens, UniProt O15111).
T2 sequence (O15111 whole entry): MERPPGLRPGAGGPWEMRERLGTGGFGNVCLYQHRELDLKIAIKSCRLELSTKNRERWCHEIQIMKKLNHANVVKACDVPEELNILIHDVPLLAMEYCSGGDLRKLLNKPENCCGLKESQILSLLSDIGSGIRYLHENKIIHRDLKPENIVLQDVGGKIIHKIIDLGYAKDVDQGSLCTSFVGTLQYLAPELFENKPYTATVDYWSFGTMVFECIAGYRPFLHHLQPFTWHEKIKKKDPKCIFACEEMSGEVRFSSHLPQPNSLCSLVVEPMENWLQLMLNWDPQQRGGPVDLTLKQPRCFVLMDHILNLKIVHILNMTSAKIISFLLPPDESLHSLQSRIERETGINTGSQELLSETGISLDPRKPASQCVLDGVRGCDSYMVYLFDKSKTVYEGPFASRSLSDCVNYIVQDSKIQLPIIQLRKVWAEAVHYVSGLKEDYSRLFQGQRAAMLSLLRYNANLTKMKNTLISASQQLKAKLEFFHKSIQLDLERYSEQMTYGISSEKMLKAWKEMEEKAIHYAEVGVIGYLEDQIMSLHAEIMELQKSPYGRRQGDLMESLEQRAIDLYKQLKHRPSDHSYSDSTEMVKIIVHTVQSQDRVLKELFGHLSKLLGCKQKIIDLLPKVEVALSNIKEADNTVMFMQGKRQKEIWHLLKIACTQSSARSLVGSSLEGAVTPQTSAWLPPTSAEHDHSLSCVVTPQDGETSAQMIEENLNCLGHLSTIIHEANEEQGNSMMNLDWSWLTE
Put plainly: Inhibition of recombinant full length human His-tagged IKKalpha expressed in baculovirus expression system using ERLLDDRHDSGLDSMKDEE peptide as substrate measured after 60 mins by ADP-Glo kinase assay. The procedure, abridged:
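Recombinant human IKKα, peptide substrate 100 µM, enzyme 8 ng/µL, ATP 1 µM in Tris-HCl pH 7.5 buffer with MgCl2, MnCl2, DTT, Na3VO4, BSA; 25°C, 60 min; ADP-Glo luminescence. Ten concentrations 0.005–100 µM; IC50 by nonlinear regression; means ± SD of three independent experiments.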

Assay [4] has as its target T3, Inhibitor of nuclear factor kappa-B kinase subunit beta (Homo sapiens, UniProt O14920).
T3 sequence (O14920 whole entry): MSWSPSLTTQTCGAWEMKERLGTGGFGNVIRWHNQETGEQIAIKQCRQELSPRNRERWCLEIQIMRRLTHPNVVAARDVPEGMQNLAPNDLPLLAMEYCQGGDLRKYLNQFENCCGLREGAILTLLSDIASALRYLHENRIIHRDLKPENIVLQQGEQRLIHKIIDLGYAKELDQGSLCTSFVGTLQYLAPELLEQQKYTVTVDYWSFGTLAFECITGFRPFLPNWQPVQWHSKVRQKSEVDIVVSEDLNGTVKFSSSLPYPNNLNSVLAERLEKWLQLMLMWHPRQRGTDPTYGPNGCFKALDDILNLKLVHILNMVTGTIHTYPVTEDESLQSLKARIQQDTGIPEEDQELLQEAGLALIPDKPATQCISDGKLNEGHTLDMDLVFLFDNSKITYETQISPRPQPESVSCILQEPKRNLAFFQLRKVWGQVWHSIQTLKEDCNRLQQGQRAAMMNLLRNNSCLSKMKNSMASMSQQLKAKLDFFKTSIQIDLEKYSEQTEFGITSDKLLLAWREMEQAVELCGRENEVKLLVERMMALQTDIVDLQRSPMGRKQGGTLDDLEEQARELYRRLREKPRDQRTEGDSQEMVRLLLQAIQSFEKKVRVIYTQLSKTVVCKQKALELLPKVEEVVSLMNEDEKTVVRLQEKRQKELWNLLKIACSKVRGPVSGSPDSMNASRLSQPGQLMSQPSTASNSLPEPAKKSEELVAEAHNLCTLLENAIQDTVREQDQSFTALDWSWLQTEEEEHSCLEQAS
Put plainly: Inhibition of recombinant human full-length N-terminal GST-fused/His6-tagged IKKbeta (M1 to S756 residues) expressed in Sf9 insect cells using ERLLDDRHDSGLDSMKDEE peptide as substrate measured after 60 mins by ADP-Glo kinase assay.

This passage reports IC50 results from ChEMBL document CHEMBL4257503, “N-Acetyl-3-aminopyrazoles block the non-canonical NF-kB cascade by selectively inhibiting NIK” (Medchemcomm, 2018).

One may read the IC50 as the midpoint of a concentration-inhibition curve.

Chain of Mitogen-activated protein kinase kinase kinase 14 (Q99558 whole entry, the tested form may be a part): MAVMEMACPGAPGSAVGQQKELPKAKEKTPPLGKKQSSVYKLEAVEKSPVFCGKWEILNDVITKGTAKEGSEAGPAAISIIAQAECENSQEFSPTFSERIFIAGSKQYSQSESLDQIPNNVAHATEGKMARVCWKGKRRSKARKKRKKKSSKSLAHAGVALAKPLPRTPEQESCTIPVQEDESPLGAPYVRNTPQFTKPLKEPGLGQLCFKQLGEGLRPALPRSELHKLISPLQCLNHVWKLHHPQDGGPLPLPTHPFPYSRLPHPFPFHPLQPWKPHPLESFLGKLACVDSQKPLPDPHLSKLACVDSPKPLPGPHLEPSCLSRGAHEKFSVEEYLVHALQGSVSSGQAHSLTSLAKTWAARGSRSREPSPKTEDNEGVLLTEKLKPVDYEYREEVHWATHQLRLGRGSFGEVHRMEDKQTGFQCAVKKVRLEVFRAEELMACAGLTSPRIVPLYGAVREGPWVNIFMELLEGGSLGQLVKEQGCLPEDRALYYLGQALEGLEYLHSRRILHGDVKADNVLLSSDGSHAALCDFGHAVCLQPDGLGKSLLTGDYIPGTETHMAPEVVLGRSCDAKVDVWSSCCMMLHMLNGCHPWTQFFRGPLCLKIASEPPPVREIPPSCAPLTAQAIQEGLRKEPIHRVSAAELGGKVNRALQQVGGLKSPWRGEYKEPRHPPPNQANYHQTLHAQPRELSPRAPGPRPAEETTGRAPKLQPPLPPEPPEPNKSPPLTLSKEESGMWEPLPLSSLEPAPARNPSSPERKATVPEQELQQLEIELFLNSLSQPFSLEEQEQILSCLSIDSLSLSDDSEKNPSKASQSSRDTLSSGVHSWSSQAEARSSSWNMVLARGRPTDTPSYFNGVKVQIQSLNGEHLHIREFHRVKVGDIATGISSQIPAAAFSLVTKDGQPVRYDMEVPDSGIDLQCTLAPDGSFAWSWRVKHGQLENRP

Regarding `CC(=O)n1nc(N)c(Br)c1C`, the IC50 in assay [1] is 12.5 µM; in assay [2] it was over 100 µM; in assay [3], over 100 µM; in assay [4] it was 47.7 µM.

Turning to `CC(=O)n1nc(C)c(-c2ccc(Cl)cc2)c1N`, the IC50 in assay [1], in assay [2], in assay [3] and in assay [4] was over 100 µM throughout.

On to `Cc1c(-c2ccc(Cl)c(Cl)c2)c(N)nn1C(=O)C1CCC1`, for which the IC50 in assay [1], in assay [2], in assay [3] and in assay [4] was over 100 µM each time.

As to `CCNC(=O)n1nc(C)c(-c2ccc(Cl)c(Cl)c2)c1N`, the IC50 in assay [1], in assay [2], in assay [3] and in assay [4] was over 100 µM in each case.

Take `CC(=O)n1nc(N)c(-c2ccc(Cl)c(Cl)c2)c1C`: the IC50 in assay [1], in assay [2], in assay [3] and in assay [4] was over 100 µM in each case.

`Cc1nn(C(=O)c2ccncc2)c(N)c1-c1ccc(Cl)c(Cl)c1`: the IC50 in assay [1] was 58.2 µM; in assay [2], over 100 µM; in assay [3] it was over 100 µM; in assay [4], over 100 µM.

For the compound `Cc1[nH]nc(N)c1-c1ccc(OCc2ccccc2)cc1`, the IC50 in assay [1] was over 100 µM; in assay [2] it was 15.4 µM; in assay [3] it was over 100 µM; in assay [4], over 100 µM.

As for `Cc1[nH]nc(N)c1-c1ccc2c(c1)OCO2`, the IC50 in assay [1], in assay [2], in assay [3] and in assay [4] was over 100 µM in each case.

`Cc1[nH]nc(N)c1-c1ccc(Cl)c(Cl)c1`: the IC50 in assay [1] was over 100 µM; in assay [2], over 100 µM; in assay [3], over 100 µM; in assay [4], 50.9 µM.

As to `Cc1nn(C)c(N)c1-c1ccc(Cl)c(Cl)c1`, the IC50 in assay [1], in assay [2], in assay [3] and in assay [4] was over 100 µM each time.

For the compound `Cc1ccc(-c2c(N)n[nH]c2C)cc1`, the IC50 in assay [1], in assay [2], in assay [3] and in assay [4] was over 100 µM throughout.

Take `Cc1nn(C(=O)c2cccnc2)c(N)c1-c1ccc(Cl)c(Cl)c1`: the IC50 in assay [1], in assay [2], in assay [3] and in assay [4] was over 100 µM in each case.

Consider `Cc1nn(C(=O)C2CCCC2)c(N)c1-c1ccc(Cl)c(Cl)c1`, for which the IC50 in assay [1] is 41 µM; in assay [2], over 100 µM; in assay [3], over 100 µM; in assay [4], over 100 µM.

Turning to `CC(=O)n1nc(C)c(-c2cccc(Cl)c2)c1N`, the IC50 in assay [1], in assay [2], in assay [3] and in assay [4] was over 100 µM throughout.

As for `Cc1[nH]nc(N)c1-c1cccc(Br)c1`, the IC50 was over 100 µM in assay [1], over 100 µM in assay [2], over 100 µM in assay [3] and 88 µM in assay [4].

In the case of `Cc1[nH]nc(N)c1-c1ccc2ccccc2c1`, the IC50 in assay [1] was over 100 µM; in assay [2], over 100 µM; in assay [3] it was over 100 µM; in assay [4] it was 42.8 µM.

As to `CC(=O)n1nc(C)c(-c2ccc(C)c(C)c2)c1N`, the IC50 in assay [1] is 39.6 µM; in assay [2] it was over 100 µM; in assay [3] it was over 100 µM; in assay [4] it was over 100 µM.

Turning to `Cc1c(-c2ccc(Cl)c(Cl)c2)c(N)nn1C`, the IC50 in assay [1], in assay [2], in assay [3] and in assay [4] was over 100 µM in each case.

Consider `Cc1[nH]nc(N)c1-c1cccc(OC(F)(F)F)c1`, for which the half-maximal inhibitory concentration (IC50) in assay [1], in assay [2], in assay [3] and in assay [4] was over 100 µM throughout.

For `Cc1nn(C(=O)OC(C)(C)C)c(N)c1-c1ccc(Cl)c(Cl)c1`, the IC50 in assay [1], in assay [2], in assay [3] and in assay [4] was over 100 µM throughout.

For the compound `CC(=O)n1nc(C)c(Br)c1N`, the IC50 in assay [1] is over 100 µM; in assay [2], 22.9 µM; in assay [3], over 100 µM; in assay [4] it was 13.6 µM.

As for `Cc1[nH]nc(NC(=O)C(F)(F)F)c1-c1ccc(Cl)c(Cl)c1`, the IC50 is over 100 µM in assay [1], over 100 µM in assay [2], 34.9 µM in assay [3] and over 100 µM in assay [4].

With `Cc1[nH]nc(N)c1-c1ccc(Br)cc1`, the IC50 is over 100 µM in assay [1], over 100 µM in assay [2], 89.7 µM in assay [3] and 60.1 µM in assay [4].

On to `Cc1[nH]nc(N)c1-c1cccc(C(F)(F)F)c1`, for which the IC50 in assay [1] was over 100 µM; in assay [2], over 100 µM; in assay [3], over 100 µM; in assay [4] it was 22.4 µM.

For `Cc1[nH]nc(NC(=O)c2ccccn2)c1-c1ccc(Cl)c(Cl)c1`, the IC50 in assay [1], in assay [2], in assay [3] and in assay [4] was over 100 µM in each case.

For `CC(=O)n1nc(C)c(-c2cccc(C(F)(F)F)c2)c1N`, the IC50 in assay [1], in assay [2], in assay [3] and in assay [4] was over 100 µM throughout.

For the compound `Cc1nn(C(=O)C2CC2)c(N)c1-c1ccc(Cl)cc1`, the IC50 in assay [1], in assay [2], in assay [3] and in assay [4] was over 100 µM in each case.

Regarding `Cc1[nH]nc(N)c1-c1cc(C(F)(F)F)cc(C(F)(F)F)c1`, the IC50 is over 100 µM in assay [1], over 100 µM in assay [2], over 100 µM in assay [3] and 22.9 µM in assay [4].

As for `CCc1nn(C(C)=O)c(N)c1-c1ccc(Cl)c(Cl)c1`, the IC50 in assay [1], in assay [2], in assay [3] and in assay [4] was over 100 µM in each case.
